# Reference: ChEMBL document CHEMBL1811765, “Synthesis, biological evaluation, and molecular modeling of cinnamic acyl sulfonamide derivatives as novel antitubulin agents” (Bioorg Med Chem, 2011)
# Columns and labels:
# [1] = Inhibition of bovine brain tubulin polymerization after 20 mins by turbidimetric analysis; design: species or system Bos taurus
# How it was run: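 Tubulin at 10 µM in glutamate buffer was preincubated with varying compound concentrations at 30 °C, then cooled to 0 °C. GTP was added, the mix moved to 0 °C cuvettes and warmed to 30 °C, and assembly was followed turbidimetrically.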
# [2] = test system: B16-F10; assay: Antiproliferative activity against mouse B16F10 cells after 48 hrs by MTT based ELISA assay; assay type: functional, cell-based; details: B16-F10, 48 h
# How it was run: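 B16-F10 cells grown to log phase in RPMI 1640 with 10% FBS, seeded at 2 × 10⁴ cells/mL and incubated 24 h at 37 °C, 5% CO₂ before treatment. Read-out was absorbance at 570 nm after an overnight incubation at 37 °C. Three replicate wells per concentration, each assay run at least three times. IC50 reported.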
# [3] = test system: B16-F10; assay: Cell cycle arrest in mouse B16F10 cells assessed as accumulation at S phase at 1 ug/ml after 24 hrs by flow cytometry analysis (reference value: 9.40%); assay type: functional
# [4] = test system: B16-F10; assay: Cell cycle arrest in mouse B16F10 cells assessed as accumulation at G2/M phase at 1 ug/ml after 24 hrs by flow cytometry analysis (reference value: 17.03%); assay type: functional
# [5] = test system: B16-F10; assay: Cell cycle arrest in mouse B16F10 cells assessed as accumulation at G0/G1 phase at 5 ug/ml after 24 hrs by flow cytometry analysis (reference value: 48.57%); assay type: functional
# [6] = test system: B16-F10; assay: Cell cycle arrest in mouse B16F10 cells assessed as accumulation at G0/G1 phase at 1 ug/ml after 24 hrs by flow cytometry analysis (reference value: 48.57%); assay type: functional
# [7] = test system: B16-F10; assay: Cell cycle arrest in mouse B16F10 cells assessed as accumulation at G2/M phase at 5 ug/ml after 24 hrs by flow cytometry analysis (reference value: 17.03%); assay type: functional
# [8] = test system: B16-F10; assay: Cell cycle arrest in mouse B16F10 cells assessed as accumulation at S phase at 5 ug/ml after 24 hrs by flow cytometry analysis (reference value: 9.40%); assay type: functional
structure (smiles),measurement,setting,value
Cc1ccc(S(=O)(=O)NC(=O)/C=C/c2ccc(N(C)C)cc2)cc1,IC50,[1],37 µg/mL
same,IC50,[2],4.3 µg/mL
O=C(/C=C/c1ccc(Br)cc1)NS(=O)(=O)c1ccc(Br)cc1,IC50,[1],53 µg/mL
same,IC50,[2],5.1 µg/mL
COc1ccc(/C=C/C(=O)NS(=O)(=O)c2ccccc2)cc1,IC50,[1],160 µg/mL
same,IC50,[2],13.2 µg/mL
COc1ccc(/C=C/C(=O)NS(=O)(=O)c2ccc(F)cc2)cc1,IC50,[1],45 µg/mL
same,IC50,[2],5.1 µg/mL
COc1ccc(/C=C/C(=O)NS(=O)(=O)c2ccc(Br)cc2)cc1,IC50,[1],53 µg/mL
same,IC50,[2],5.8 µg/mL
O=C(/C=C/c1ccc(Cl)cc1)NS(=O)(=O)c1ccc(Br)cc1,IC50,[1],10.8 µg/mL
same,IC50,[2],2.8 µg/mL
O=C(/C=C/c1ccc(Cl)cc1)NS(=O)(=O)c1ccc(Cl)cc1,IC50,[1],9.3 µg/mL
same,IC50,[2],2.5 µg/mL
O=C(/C=C/c1ccc(F)cc1)NS(=O)(=O)c1ccc(Br)cc1,IC50,[1],14.7 µg/mL
same,IC50,[2],2.8 µg/mL
O=C(/C=C/c1ccc(Cl)cc1)NS(=O)(=O)c1ccccc1,IC50,[1],15.3 µg/mL
same,IC50,[2],2.2 µg/mL
O=C(/C=C/c1ccc(Cl)cc1)NS(=O)(=O)c1ccc(F)cc1,IC50,[1],8.9 µg/mL
same,IC50,[2],2 µg/mL
Cc1ccc(S(=O)(=O)NC(=O)/C=C/c2ccc(Cl)cc2)cc1,IC50,[1],30 µg/mL
same,IC50,[2],4.6 µg/mL
O=C(/C=C/c1ccccc1)NS(=O)(=O)c1ccccc1,IC50,[1],37 µg/mL
same,IC50,[2],3.5 µg/mL
Cc1ccc(S(=O)(=O)NC(=O)/C=C/c2ccccc2)cc1,IC50,[1],152 µg/mL
same,IC50,[2],13.8 µg/mL
O=C(/C=C/c1ccccc1)NS(=O)(=O)c1ccc(F)cc1,IC50,[1],4.5 µg/mL
same,IC50,[2],2.1 µg/mL
O=C(/C=C/c1ccccc1)NS(=O)(=O)c1ccc(Cl)cc1,IC50,[1],14.8 µg/mL
same,IC50,[2],2.2 µg/mL
O=C(/C=C/c1ccccc1)NS(=O)(=O)c1ccc(Br)cc1,IC50,[1],63 µg/mL
same,IC50,[2],3.9 µg/mL
O=C(/C=C/c1ccc(F)cc1)NS(=O)(=O)c1ccccc1,IC50,[1],4.5 µg/mL
same,IC50,[2],2.1 µg/mL
Cc1ccc(S(=O)(=O)NC(=O)/C=C/c2ccc(F)cc2)cc1,IC50,[1],40 µg/mL
same,IC50,[2],4.8 µg/mL
O=C(/C=C/c1ccc(F)cc1)NS(=O)(=O)c1ccc(F)cc1,Activity,[3],9.08%
same,Activity,[4],30.21%
same,Activity,[5],5.65%
same,Activity,[6],26.7%
same,IC50,[1],2.4 µg/mL
same,Activity,[7],49%
same,IC50,[2],0.8 µg/mL
same,Activity,[8],4.22%
O=C(/C=C/c1ccc(F)cc1)NS(=O)(=O)c1ccc(Cl)cc1,IC50,[1],4.5 µg/mL
same,IC50,[2],2.6 µg/mL
O=C(/C=C/c1ccc(Br)cc1)NS(=O)(=O)c1ccccc1,IC50,[1],74 µg/mL
same,IC50,[2],3.9 µg/mL
Cc1ccc(S(=O)(=O)NC(=O)/C=C/c2ccc(Br)cc2)cc1,IC50,[1],137 µg/mL
same,IC50,[2],12.1 µg/mL
O=C(/C=C/c1ccc(Br)cc1)NS(=O)(=O)c1ccc(F)cc1,IC50,[1],3.8 µg/mL
same,IC50,[2],1.2 µg/mL
O=C(/C=C/c1ccc(Br)cc1)NS(=O)(=O)c1ccc(Cl)cc1,IC50,[1],55 µg/mL
same,IC50,[2],5.2 µg/mL
COc1ccc(/C=C/C(=O)NS(=O)(=O)c2ccc(C)cc2)cc1,IC50,[1],146 µg/mL
same,IC50,[2],12.2 µg/mL
COc1ccc(/C=C/C(=O)NS(=O)(=O)c2ccc(Cl)cc2)cc1,IC50,[1],52 µg/mL
same,IC50,[2],5.3 µg/mL
CN(C)c1ccc(/C=C/C(=O)NS(=O)(=O)c2ccccc2)cc1,IC50,[1],26 µg/mL
same,IC50,[2],2.3 µg/mL
CN(C)c1ccc(/C=C/C(=O)NS(=O)(=O)c2ccc(F)cc2)cc1,IC50,[1],10 µg/mL
same,IC50,[2],2.3 µg/mL
CN(C)c1ccc(/C=C/C(=O)NS(=O)(=O)c2ccc(Cl)cc2)cc1,IC50,[1],14 µg/mL
same,IC50,[2],2.8 µg/mL
CN(C)c1ccc(/C=C/C(=O)NS(=O)(=O)c2ccc(Br)cc2)cc1,IC50,[1],34 µg/mL
same,IC50,[2],4.2 µg/mL
O=C(/C=C/c1ccc([N+](=O)[O-])cc1)NS(=O)(=O)c1ccccc1,IC50,[1],50 µg/mL
same,IC50,[2],4.8 µg/mL
Cc1ccc(S(=O)(=O)NC(=O)/C=C/c2ccc([N+](=O)[O-])cc2)cc1,IC50,[1],151 µg/mL
same,IC50,[2],13.5 µg/mL
O=C(/C=C/c1ccc([N+](=O)[O-])cc1)NS(=O)(=O)c1ccc(F)cc1,IC50,[1],6.3 µg/mL
same,IC50,[2],2.2 µg/mL
O=C(/C=C/c1ccc([N+](=O)[O-])cc1)NS(=O)(=O)c1ccc(Cl)cc1,IC50,[1],134 µg/mL
same,IC50,[2],13.7 µg/mL
O=C(/C=C/c1ccc([N+](=O)[O-])cc1)NS(=O)(=O)c1ccc(Br)cc1,IC50,[1],163 µg/mL
same,IC50,[2],13.9 µg/mL
O=C(/C=C/c1ccccc1[N+](=O)[O-])NS(=O)(=O)c1ccccc1,IC50,[1],74 µg/mL
same,IC50,[2],6 µg/mL
Cc1ccc(S(=O)(=O)NC(=O)/C=C/c2ccccc2[N+](=O)[O-])cc1,IC50,[1],102 µg/mL
same,IC50,[2],10.3 µg/mL
O=C(/C=C/c1ccccc1[N+](=O)[O-])NS(=O)(=O)c1ccc(F)cc1,IC50,[1],69 µg/mL
same,IC50,[2],6 µg/mL
O=C(/C=C/c1ccccc1[N+](=O)[O-])NS(=O)(=O)c1ccc(Cl)cc1,IC50,[1],78 µg/mL
same,IC50,[2],6.6 µg/mL
O=C(/C=C/c1ccccc1[N+](=O)[O-])NS(=O)(=O)c1ccc(Br)cc1,IC50,[1],134 µg/mL
same,IC50,[2],12.6 µg/mL
COc1cc2c(c(OC)c1OC)-c1ccc(OC)c(=O)cc1[C@@H](NC(C)=O)CC2 [COLCHICINE],Activity,[3],1.3%
same,Activity,[4],61.11%
same,Activity,[6],1.58%
COc1ccc(/C=C\c2cc(OC)c(OC)c(OC)c2)cc1O [COMBRETASTATIN A4],IC50,[1],0.7 µg/mL
